Assay outcomes (PubChem BioAssay)
MEKK3 PB1 HTS = modulators of MEKK3-MEK5 PB1 binding, primary screen, biochemical, wildtype MEKK3, multiplex bead flow cytometry, Alexa488-MEK5. Mitogen-activated protein kinase kinase kinase 3 (Homo sapiens), Q99759. bead-based flow cytometry, Alexa488-MEK5 binding to MEKK3; actives lie on both sides; 0 = blocked by unlabeled MEK5, 100 = vehicle. binding response (% of control), % at 10 µM. actives 1.4% (n = 290,000). AID 1529, 2009;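 active = binding response more than 3 SD above or below the average of its plate-row segment, actives on both sides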;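 also: Alexa488 bead fluorescence after subtracting the streptavidin-only scavenger bead signal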
Target sequence (Q99759 whole entry, looked up): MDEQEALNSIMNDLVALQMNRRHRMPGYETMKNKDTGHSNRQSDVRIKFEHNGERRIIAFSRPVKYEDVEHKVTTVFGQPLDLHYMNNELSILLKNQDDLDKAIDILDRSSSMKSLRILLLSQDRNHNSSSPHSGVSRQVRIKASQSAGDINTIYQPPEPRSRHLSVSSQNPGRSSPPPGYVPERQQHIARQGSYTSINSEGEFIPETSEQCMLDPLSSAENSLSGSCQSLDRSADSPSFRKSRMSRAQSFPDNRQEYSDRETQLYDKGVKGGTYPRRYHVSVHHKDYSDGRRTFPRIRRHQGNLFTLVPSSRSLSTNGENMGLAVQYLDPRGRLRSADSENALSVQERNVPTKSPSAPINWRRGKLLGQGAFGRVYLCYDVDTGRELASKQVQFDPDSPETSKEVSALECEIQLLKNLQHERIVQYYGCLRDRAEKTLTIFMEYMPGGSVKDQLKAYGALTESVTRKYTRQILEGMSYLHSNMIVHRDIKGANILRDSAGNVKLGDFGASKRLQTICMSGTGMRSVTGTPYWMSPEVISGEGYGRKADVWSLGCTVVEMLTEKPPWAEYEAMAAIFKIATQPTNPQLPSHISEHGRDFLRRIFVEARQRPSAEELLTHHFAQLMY
MEKK2wt PB1 HTS = modulators of MEK5 binding to wildtype MEKK2, primary screen, biochemical, multiplex bead flow cytometry, Alexa488-MEK5 | actives 1.1% (n = 290,000) | Mitogen-activated protein kinase kinase kinase 2 (Homo sapiens), Q9Y2U5 | binding response (% of control), % at 10 µM | Alexa488-MEK5 binding to MEKK2 WT; actives lie on both sides | AID 1531, 2009; in the data active = binding response below about 67% or above about 130%
ABCB1 block = ABCB1 efflux pump inhibitors, primary screen, cell-based, multiplex, flow cytometry, ABCG2 counter-screen; CCRF-Adr cells, JC-1 efflux; ATP-dependent translocase ABCB1 (Homo sapiens), P08183; AID 1326, 2008; actives 0.067% (n = 190,000); inhibition, % at 6.6 µM; in the data active = inhibition above about 40%;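 also: 0% = vehicle and 100% = reference inhibitor; higher value means more JC-1 retained so stronger ABCB1 efflux block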
MEKK2mut PB1 HTS = MEK5 binding signal on mutant MEKK2 PB1, primary screen, biochemical, multiplex bead flow cytometry, Alexa488-MEK5. actives 0.35% (n = 290,000). percent response, % at 10 µM. Alexa488-MEK5 binding to MEKK2 mutant; in the data active = percent response above about 24%, passing the limit was not always enough
ABCG2 block = ABCG2 efflux pump inhibitors, primary screen, multiplex with ABCB1, IgMXP3 cells, flow cytometry; Broad substrate specificity ATP-binding cassette transporter ABCG2 (Homo sapiens), Q9UNQ0; JC-1 efflux; inhibition, % at 6.6 µM; actives 0.1% (n = 190,000);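 active = inhibition above 80%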;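 also: 0% = DMSO and 100% = nicardipine control wells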
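Measure – % inhibition of efflux relative to nicardipine and DMSO · Test system – ABCG2 IgMXP3 and barcoded ABCB1 CCRF-Adr cell mix · Control set – nicardipine as high control, DMSO as low control · Compound – one concentration, 6.6 µM final · Signal – flow cytometry of retained JC-1 fluorescence · Timing – 10 min exposure at 25 °C with rotation, no wash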
MEKK2wt confirm = modulators of MEK5 binding to wildtype MEKK2, confirmation, biochemical, single concentration, multiplex bead flow cytometry | shares compounds with MEKK3 PB1 HTS | Alexa488-MEK5 binding to MEKK2 WT; actives lie on both sides | binding response (% of control), % at 10 µM | actives 2.4% (n = 5,900) | AID 1892, 2009; in the data active = binding response below about 16% or above about 210%; inactive = in between
MEKK2mut-MEK5 = mutant MEKK2 PB1-MEK5 binding signal retest – biochemical, single concentration, multiplex bead flow cytometry, confirmation. shares compounds with MEKK3 PB1 HTS. Alexa488-MEK5 binding to MEKK2 mutant. percent response, % at 10 µM. actives 2% (n = 5,900). AID 1893, 2009; in the data active = percent response mostly above about 71%, no sharp cut-off; inactive = mostly below about 38%;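 also: higher means compound restores mutant binding toward wildtype level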
MEKK3 confirm = MEKK3 wild-type PB1 binding to MEK5, inhibitors, confirmation, biochemical, bead multiplex flow cytometry, single concentration, wildtype; actives 1.8% (n = 5,900); Alexa488-MEK5 binding to MEKK3; stronger effect = lower value; shares compounds with MEKK3 PB1 HTS; binding response (% of control), % at 10 µM;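 active = binding response below 72% of control, or above a set upper limit, though filed actives all read lower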;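 also: 100% = DMSO only wells and 0% = binding blocked by excess unlabeled MEK5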
The depositor's hits bear a star; · = no result shown; [ ] = remark or other dose. Sampled rows, rich in hits. Any-hit rate of the full collection: about 2.3%.

SMILES	MEKK3 PB1 HTS	MEKK2wt PB1 HTS	ABCB1 block	MEKK2mut PB1 HTS	ABCG2 block	MEKK2wt confirm	MEKK2mut-MEK5	MEKK3 confirm
O=C(NCCCNC(=O)c1ccc(-c2cc(Cl)ccc2Cl)o1)c1cnccn1	101	99	·	1	·	·	·	·
Cc1ccc(-n2nnnc2SCC(=O)NC2CCCc3ccccc32)cc1 (configuration not stated)	140*	101	1	-1	4	103	1	104
COc1ccccc1NC(=O)C12CC3CC(C1)CC(c1ccc(C)cc1)(C3)C2	101	113	1	8	13	·	·	·
COC(=O)c1ccc(C(=O)OC)c(NC(=O)C2CCCO2)c1 (configuration not stated)	103	101	·	2	·	·	·	·
COC(=O)c1ccc(N2CCN(S(=O)(=O)c3ccc(C)cc3)CC2)c([N+](=O)[O-])c1	97	91	1	-4	5	·	·	·
CCCN(Cc1cc2cc(C)ccc2[nH]c1=O)S(C)(=O)=O	128*	120	0	5	3	101	3	103
CC1(C)C(=O)OC(c2cccn2-c2ccc([N+](=O)[O-])cc2)C(C)(C)C1=O (configuration not stated)	136*	104	0	0	-8	103	2	104
c1ccc(OCCOc2cccc3cccnc23)cc1	152*	109	0	1	17	94	0	94
O=C(Cc1coc2ccc3ccccc3c12)NC1CCCc2ccccc21 (configuration not stated)	135*	106	0	1	9	97	-9	95
O=C(Nc1cccc(-c2csc(Nc3ccc(Cl)cc3)n2)c1)c1cccc(C(F)(F)F)c1	123*	96	·	9	·	117	0	106
O=C(Cc1cccs1)Nc1ccccc1F	97	97	·	5	·	·	·	·
O=C(NC(=S)Nc1ccc(CN2CCCCC2)cc1)c1cccc(OCc2ccccc2)c1	113	220*	0	63*	8	173	25	104
COc1ccc(-n2c(=S)[nH]c3cc(C(=O)Nc4ccccc4OC)ccc3c2=O)c(OC)c1	91	82	·	-7	·	·	·	·
Brc1ccc(OCCOc2cccc3cccnc23)cc1	96	96	·	-1	9	·	·	·
O=C(NNC(=S)Nc1cccc(C(F)(F)F)c1)c1ccccc1Cl	66*[inhibitor]	91	1	1	2	103	4	100
COc1ccc(NC(=O)CC2C(=O)N(c3ccccc3)C(=O)N2CCc2cccs2)cc1 (configuration not stated)	149*	102	0	0	-1	105	5	105
COc1ccccc1NC(=O)CN1CCN(CC(=O)Nc2ccc3c(c2)OCCO3)CC1	106	112	1	24*	32	112	15	104
O=C(O)c1cccc(-c2ccc(/C=c3/sc4nc5ccccc5n4c3=O)o2)c1	102	92	·	-2	·	·	·	·
Cc1ccc(C)c(C2=CSC3=NS(=O)(=O)CCN23)c1	2.0*[inhibitor]	3.0*[inhibitor]	1	-21	10	95	-6	98
Cc1nnc(SCC(=O)NNC(=O)c2ccccc2)n1-c1ccccc1	98	99	·	-1	0	·	·	·
O=S(=O)(c1ccc(C(F)(F)F)cc1)N1CCCN(c2ccc(C(F)(F)F)cn2)CC1	47*[inhibitor]	46*[inhibitor]	·	-26	·	104	4	107
COc1ccc(NC(=O)c2ccc(N3C(=O)C4CC=C(C)CC4C3=O)cc2)c(OC)c1 (configuration not stated)	103	97	·	-1	·	·	·	·
Cc1ccn2c(NC(=O)c3cccs3)c(-c3ccccc3)nc2c1	95	98	0	5	10	·	·	·
Cc1nn(Cc2ccccc2)c(Cl)c1/C=N/NC(=O)c1cccnc1	100	100	3	-1	15	·	·	·
NC(=O)c1nsc(C(=O)N(c2ccccc2)C(C(=O)NC2CCCCC2)c2ccc(O)cc2)c1N (configuration not stated)	100	96	·	1	·	·	·	·
SMILES	MEKK3 PB1 HTS	MEKK2wt PB1 HTS	ABCB1 block	MEKK2mut PB1 HTS	ABCG2 block	MEKK2wt confirm	MEKK2mut-MEK5	MEKK3 confirm
CC#CCN1c2ccccc2[C@]23C[C@@H](C(=O)OC)N(C(=O)c4ccco4)C2=NC(C(=O)OC)=C(C(=O)OC)[C@H]13	126	151*	·	3	·	95	-4	92
CCOC(=O)CNC(=O)c1sc(NC(=O)/C=C/c2ccccc2)nc1C	102	105	·	0	·	·	·	·
CC(C)CNC(=O)COC(=O)c1ccc(F)cc1Cl	73*[inhibitor]	83	1	-10	4	106	7	108
Cc1ccc(NC(=O)COC(=O)C2(c3ccc(Cl)cc3)CCCC2)cc1	153*	121	2	1	17	103	3	103
CCCCOc1ccc(CSCCN)cc1Cl	128*	169*	·	41	·	108	3	97
COCCCn1c(SCCc2ccccc2)nc2cc(OC)c(OC)cc2c1=N	95	131	1	-32	2	·	·	·
CCNc1nc(N2CCCCC2)nc(-n2nnc(C(=O)OCC)c2C)n1	60*[inhibitor]	61*[inhibitor]	2	-12	12	67	0	101
CC(C)c1nc2ccc(Br)cn2c1NC1CCCC1	129*	123	0	49	0	99	-2	100
CCN(CC)CC(O)Cn1c2ccccc2c2ccccc21 (configuration not stated)	105	105	2	9	10	·	·	·
Cc1nn2c(NC(C)C)c3c(nc2c1-c1ccccc1)CCC3	98	98	·	0	·	·	·	·
CCOc1ccccc1N1CCN(C(=S)NCc2ccccc2)CC1	84	92	-1	-1	-3	·	·	·
COc1ccccc1/C=C/C(=O)NCC(=O)n1nc(C)cc1C	58*[inhibitor]	59*[inhibitor]	·	-40	·	101	0	104
COc1ccc(C2CC(c3cccs3)=NN2C(=O)CSc2nc3ccccc3s2)cc1 (configuration not stated)	130*	99	1	-1	2	93	-6	99
N=c1n(CCN2CCCCC2)c2ccccc2n1CC(O)c1cccc(Br)c1 (configuration not stated)	97	129	0	20	4	·	·	·
